In ChEMBL document CHEMBL1926518, “Synthesis of macrolones with central piperazine ring in the linker and its influence on antibacterial activity” (2011):
Values after ≈ are worked out from the molar mass of the structure shown.

Assays:
Format in all cases: functional
[1] = system: Staphylococcus aureus; test: Antibacterial activity against erythromycin-sensitive Staphylococcus aureus ATCC 13709 by broth microdilution technique
Procedure, shortened: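 MIC by broth microdilution per CLSI guidelines with doubling dilutions of compounds. Before testing, staphylococci were grown on Mueller–Hinton agar. Values reported in µg/mL.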

[2] = system: Streptococcus pneumoniae; test: Antibacterial activity against erythromycin-sensitive Streptococcus pneumoniae SP030 by broth microdilution technique
Procedure, shortened: (§1)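 Streptococcal MICs by CLSI broth microdilution with doubling dilutions, but with 5% horse serum in the medium in place of lysed blood. Before testing, strains were grown on Columbia agar with 5% sheep blood. Values reported in µg/mL.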

[3] = system: Streptococcus pyogenes; test: Antibacterial activity against erythromycin-sensitive Streptococcus pyogenes 3565 by broth microdilution technique; procedure, shortened: as §1
[4] = system: Staphylococcus aureus; test: Antibacterial activity against inducible macrolide, licosamide and streptogramin-resistant Staphylococcus aureus 90256/97 by broth microdilution technique
Procedure, shortened: (§2)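 MICs were determined by CLSI broth microdilution, with double dilutions of compound. Staphylococci were grown on Mueller–Hinton agar before testing. Results are given in µg/mL.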

[5] = system: Streptococcus pneumoniae; test: Antibacterial activity against inducible macrolide-resistant, constitutive licosamide and streptogramin-resistant Streptococcus pneumoniae 134 GR-Micro by broth microdilution technique
Procedure, shortened: (§3)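 MICs were determined by CLSI broth microdilution, with double dilutions of compound. In the streptococcal medium, 5% horse serum replaced lysed blood. Streptococci were grown on Columbia agar with 5% sheep blood before testing. Results are given in µg/mL.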

[6] = system: Streptococcus pyogenes; test: Antibacterial activity against inducible macrolide, licosamide and streptogramin-resistant Streptococcus pyogenes Finland 11 by broth microdilution technique; procedure, shortened: as §3
[7] = system: Staphylococcus aureus; test: Antibacterial activity against constitutive macrolide, licosamide and streptogramin-resistant Staphylococcus aureus PK2 by broth microdilution technique; procedure, shortened: as §2
[8] = system: Streptococcus pneumoniae; test: Antibacterial activity against constitutive macrolide, licosamide and streptogramin-resistant Streptococcus pneumoniae 58 Spain by broth microdilution technique; procedure, shortened: as §3
[9] = system: Streptococcus pyogenes; test: Antibacterial activity against constitutive macrolide, licosamide and streptogramin-resistant Streptococcus pyogenes 166 GR-Micro by broth microdilution technique; procedure, shortened: as §3
[10] = system: Staphylococcus aureus; test: Antibacterial activity against efflux-mediated macrolide-resistant Staphylococcus aureus PK1 by broth microdilution technique; procedure, shortened: as §2
[11] = system: Streptococcus pneumoniae; test: Antibacterial activity against efflux-mediated macrolide-resistant Streptococcus pneumoniae Ci137 by broth microdilution technique; procedure, shortened: as §3
[12] = system: Streptococcus pyogenes; test: Antibacterial activity against efflux-mediated macrolide-resistant Streptococcus pyogenes 3 Finland by broth microdilution technique; procedure, shortened: as §3
[13] = system: Haemophilus influenzae; test: Antibacterial activity against Haemophilus influenzae ATCC 49247 by broth microdilution technique
Procedure, shortened: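 MIC by broth microdilution per CLSI guidelines with doubling dilutions of compounds. Before testing, organisms were grown on Mueller-Hinton chocolate agar. Values reported in µg/mL.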

[14] = system: Moraxella catarrhalis; test: Antibacterial activity against Moraxella catarrhalis ATCC 23246 by broth microdilution technique
Procedure, shortened: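 MIC by broth microdilution per CLSI guidelines with doubling dilutions of compounds. Before testing, organisms were grown on Columbia agar with 5% sheep blood. Values reported in µg/mL.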

Row | SMILES | MIC [1] | MIC [2] | MIC [3] | MIC [4] | MIC [5] | MIC [6] | MIC [7] | MIC [8] | MIC [9] | MIC [10] | MIC [11] | MIC [12] | MIC [13] | MIC [14]
1 | CCOC(=O)c1cn(CC)c2ccc(C#CCN3CCNCC3)cc2c1=O | > 64 µg/mL | > 64 µg/mL | > 64 µg/mL | > 64 µg/mL | > 64 µg/mL | > 64 µg/mL | > 64 µg/mL | > 64 µg/mL | > 64 µg/mL | > 64 µg/mL | > 64 µg/mL | > 64 µg/mL | > 64 µg/mL | > 64 µg/mL
2 | CCOC(=O)c1cn(C2CC2)c2ccc(CCCN3CCN(CCC(=O)O[C@H]4[C@H](C)O[C@@H](O[C@H]5[C@H](C)[C@@H](O[C@@H]6O[C@H](C)C[C@H](N(C)C)[C@H]6O)[C@](C)(O)C[C@@H](C)CN(C)[C@H](C)[C@@H](OC)[C@](C)(O)[C@@H](CC)OC(=O)[C@@H]5C)C[C@@]4(C)OC)CC3)cc2c1=O | 4 µg/mL (≈ 3.33 µM) | ≤ 0.125 µg/mL | ≤ 0.125 µg/mL | > 64 µg/mL | > 64 µg/mL | 0.25 µg/mL (≈ 0.208 µM) | > 64 µg/mL | 32 µg/mL (≈ 26.7 µM) | 32 µg/mL (≈ 26.7 µM) | > 64 µg/mL | ≤ 0.125 µg/mL | 1 µg/mL (≈ 0.833 µM) | 16 µg/mL (≈ 13.3 µM) | 
3 | CCOC(=O)c1cn(C2CC2)c2ccc(C#CCN3CCNCC3)cc2c1=O | > 64 µg/mL | > 64 µg/mL | > 64 µg/mL | > 64 µg/mL | > 64 µg/mL | > 64 µg/mL | > 64 µg/mL | > 64 µg/mL | > 64 µg/mL | > 64 µg/mL | > 64 µg/mL | > 64 µg/mL | > 64 µg/mL | > 64 µg/mL
4 | CCOC(=O)c1cn(C2CC2)c2ccc(CCCN3CCN(CCC(=O)O[C@H]4[C@H](C)O[C@@H](O[C@H]5[C@H](C)[C@@H](O[C@@H]6O[C@H](C)C[C@H](N(C)C)[C@H]6O)[C@](C)(OC)C[C@@H](C)C(=O)[C@H](C)[C@@H](O)[C@](C)(O)[C@@H](CC)OC(=O)[C@@H]5C)C[C@@]4(C)OC)CC3)cc2c1=O | 4 µg/mL (≈ 3.37 µM) | ≤ 0.125 µg/mL | ≤ 0.125 µg/mL | > 64 µg/mL | 16 µg/mL (≈ 13.5 µM) | 0.5 µg/mL (≈ 0.422 µM) | > 64 µg/mL | 4 µg/mL (≈ 3.37 µM) | 16 µg/mL (≈ 13.5 µM) | > 64 µg/mL | ≤ 0.125 µg/mL | ≤ 0.125 µg/mL | > 64 µg/mL | 4 µg/mL (≈ 3.37 µM)
5 | CCOC(=O)c1cn(C2CC2)c2ccc(C#CCN3CCN(CCC(=O)O[C@H]4[C@H](C)O[C@@H](O[C@H]5[C@H](C)[C@@H](O[C@@H]6O[C@H](C)C[C@H](N(C)C)[C@H]6O)[C@](C)(OC)C[C@@H](C)C(=O)[C@H](C)[C@@H](O)[C@](C)(O)[C@@H](CC)OC(=O)[C@@H]5C)C[C@@]4(C)OC)CC3)cc2c1=O | 4 µg/mL (≈ 3.39 µM) | ≤ 0.125 µg/mL | ≤ 0.125 µg/mL | > 64 µg/mL | 4 µg/mL (≈ 3.39 µM) | 0.5 µg/mL (≈ 0.423 µM) | > 64 µg/mL | 4 µg/mL (≈ 3.39 µM) | 16 µg/mL (≈ 13.5 µM) | > 64 µg/mL | ≤ 0.125 µg/mL | ≤ 0.125 µg/mL | > 64 µg/mL | 4 µg/mL (≈ 3.39 µM)
6 | CCOC(=O)c1cn(CC)c2ccc(C#CCN3CCN(CCC(=O)O[C@H]4[C@H](C)O[C@@H](O[C@H]5[C@H](C)[C@@H](O[C@@H]6O[C@H](C)C[C@H](N(C)C)[C@H]6O)[C@](C)(OC)C[C@@H](C)C(=O)[C@H](C)[C@@H](O)[C@](C)(O)[C@@H](CC)OC(=O)[C@@H]5C)C[C@@]4(C)OC)CC3)cc2c1=O | 0.25 µg/mL (≈ 0.214 µM) | ≤ 0.125 µg/mL | ≤ 0.125 µg/mL | > 64 µg/mL | 1 µg/mL (≈ 0.855 µM) | ≤ 0.125 µg/mL | > 64 µg/mL | ≤ 0.125 µg/mL | 8 µg/mL (≈ 6.84 µM) | 32 µg/mL (≈ 27.4 µM) | ≤ 0.125 µg/mL |  | 4 µg/mL (≈ 3.42 µM) | 1 µg/mL (≈ 0.855 µM)
7 | CCOC(=O)c1cn(CC)c2ccc(CCCN3CCN(CCC(=O)O[C@H]4[C@H](C)O[C@@H](O[C@H]5[C@H](C)[C@@H](O[C@@H]6O[C@H](C)C[C@H](N(C)C)[C@H]6O)[C@](C)(OC)C[C@@H](C)C(=O)[C@H](C)[C@@H](O)[C@](C)(O)[C@@H](CC)OC(=O)[C@@H]5C)C[C@@]4(C)OC)CC3)cc2c1=O | 4 µg/mL (≈ 3.41 µM) | ≤ 0.125 µg/mL | ≤ 0.125 µg/mL | > 64 µg/mL | 16 µg/mL (≈ 13.6 µM) | 0.25 µg/mL (≈ 0.213 µM) | > 64 µg/mL | 8 µg/mL (≈ 6.82 µM) | 16 µg/mL (≈ 13.6 µM) | > 64 µg/mL | ≤ 0.125 µg/mL | ≤ 0.125 µg/mL | > 64 µg/mL | 4 µg/mL (≈ 3.41 µM)
8 | CCOC(=O)c1cn(C2CC2)c2ccc(C#CCN3CCN(CCC(=O)O[C@H]4[C@H](C)O[C@@H](O[C@H]5[C@H](C)[C@@H](O[C@@H]6O[C@H](C)C[C@H](N(C)C)[C@H]6O)[C@](C)(O)C[C@@H](C)CN(C)[C@H](C)[C@@H](OC)[C@](C)(O)[C@@H](CC)OC(=O)[C@@H]5C)C[C@@]4(C)OC)CC3)cc2c1=O | 4 µg/mL (≈ 3.34 µM) | ≤ 0.125 µg/mL | ≤ 0.125 µg/mL | > 64 µg/mL | 0.25 µg/mL (≈ 0.209 µM) | ≤ 0.125 µg/mL | > 64 µg/mL | 0.5 µg/mL (≈ 0.418 µM) | 32 µg/mL (≈ 26.7 µM) | 64 µg/mL (≈ 53.5 µM) | ≤ 0.125 µg/mL | 0.5 µg/mL (≈ 0.418 µM) | 16 µg/mL (≈ 13.4 µM) | 4 µg/mL (≈ 3.34 µM)
9 | CC[C@H]1OC(=O)[C@H](C)[C@@H](O[C@H]2C[C@@](C)(OC)[C@@H](OCCCN3CCN(CCCc4ccc5c(c4)c(=O)c(C(=O)O)cn5CC)CC3)[C@H](C)O2)[C@H](C)[C@@H](O[C@@H]2O[C@H](C)C[C@H](N(C)C)[C@H]2O)[C@](C)(O)C[C@@H](C)CN(C)[C@H](C)[C@@H](O)[C@]1(C)O | 8 µg/mL (≈ 7.06 µM) | ≤ 0.125 µg/mL | 0.5 µg/mL (≈ 0.442 µM) | > 64 µg/mL | 32 µg/mL (≈ 28.3 µM) | 4 µg/mL (≈ 3.53 µM) | > 64 µg/mL | 8 µg/mL (≈ 7.06 µM) | > 64 µg/mL | 32 µg/mL (≈ 28.3 µM) | 0.25 µg/mL (≈ 0.221 µM) | 8 µg/mL (≈ 7.06 µM) | 32 µg/mL (≈ 28.3 µM) | 
